Assay results gathered from unrelated publications.
Converted amounts (≈) assume the structure as drawn.

Compound | target or system | test | test system | setting | endpoint | result
C[C@H]1COc2c(N3CCN(C)CC3)c(F)cc3c(=O)c(C(=O)O)cn1c23 | Escherichia coli | microbial growth | ATCCBAA2452 | drug-resistant strain | MIC | ≤ 0.03 µg/mL
Cc1sc2c(c1C)C(c1ccc(Cl)cc1)=N[C@H](CC(=O)OC(C)(C)C)c1nnc(C)n1-2 | HBL1 | cell growth or viability, ATP luminescence |  | 1 µM, 5 days | viability | 110%
N.N.[Cl][Pt][Cl] | HBL1 | cell growth or viability, ATP luminescence |  | 10 µM, 72 h | inhibition | 100%
C[C@@H](N)[C@H](O)CCCCCCCC(=O)CCCCCCCCCCCCCC[C@@H](O[C@@H]1O[C@H](CO)[C@H](O)[C@H](O)[C@H]1O)[C@@H](C)N | Escherichia coli | microbial growth, resazurin | ATCC10536 | 50 µM | inhibition | 100%
C[C@@H](O)[C@H]1C(=O)N2C(C(=O)O)=C(S[C@@H]3CN[C@H](C(=O)N(C)C)C3)[C@H](C)[C@H]12 | Escherichia coli | microbial growth | ATCCBAA2452 | drug-resistant strain | MIC | > 8 µg/mL
NC[C@H]1OB(O)c2c(OCCCO)cccc21 | Escherichia coli | microbial growth | ATCC25922 | 16 h | MIC | 1.56 µM
CN1C(=O)/C(=N\Nc2ncc(-c3cc4ccccc4oc3=O)s2)c2cc(Cl)ccc21 | Staphylococcus aureus | microbial growth, broth dilution | ATCC43300 MRSA |  | MIC | 1.3 µg/mL
CCn1cc(C(=O)O)c(=O)c2cc(F)c(N3CCNCC3)cc21 | Escherichia coli | microbial killing | ATCC 8739, ATCC8739 |  | MBC | 0.25 µM (≈ 0.0798 µg/mL)
N.N.[Cl][Pt][Cl] | BEAS-2B | cell growth or viability, MTT |  | 24 h | IC50 | 103 µM
CC(=O)NC[C@H]1CN(c2ccc(N3CCOCC3)c(F)c2)C(=O)O1 | Staphylococcus aureus | microbial growth, broth dilution | ATCC43300 MRSA |  | MIC | 2.3 µg/mL
CO/N=C(\C(=O)N[C@@H]1C(=O)N2C(C(=O)O)=C(COC(C)=O)CS[C@H]12)c1csc(N)n1 | Escherichia coli | microbial killing | ATCC 8739, ATCC8739 |  | MBC | 1 µM (≈ 0.455 µg/mL)
